ChEMBL document CHEMBL4002622, “A tetramic acid derivative with protein tyrosine phosphatase 1B inhibitory activity and a new nortriterpene glycoside from the Indonesian marine sponge Petrosia sp” (Bioorg Med Chem Lett, 2017)
The source made the active and inactive calls. No cut-off for these calls is given here.

Tests used:
[1] = biological target: T1, Tyrosine-protein phosphatase non-receptor type 1 (Homo sapiens, UniProt P18031); assay: Inhibition of PTP1B (unknown origin) using pNPP as substrate preincubated for 10 mins followed by substrate addition measured after 30 mins
T1 sequence (P18031 whole entry): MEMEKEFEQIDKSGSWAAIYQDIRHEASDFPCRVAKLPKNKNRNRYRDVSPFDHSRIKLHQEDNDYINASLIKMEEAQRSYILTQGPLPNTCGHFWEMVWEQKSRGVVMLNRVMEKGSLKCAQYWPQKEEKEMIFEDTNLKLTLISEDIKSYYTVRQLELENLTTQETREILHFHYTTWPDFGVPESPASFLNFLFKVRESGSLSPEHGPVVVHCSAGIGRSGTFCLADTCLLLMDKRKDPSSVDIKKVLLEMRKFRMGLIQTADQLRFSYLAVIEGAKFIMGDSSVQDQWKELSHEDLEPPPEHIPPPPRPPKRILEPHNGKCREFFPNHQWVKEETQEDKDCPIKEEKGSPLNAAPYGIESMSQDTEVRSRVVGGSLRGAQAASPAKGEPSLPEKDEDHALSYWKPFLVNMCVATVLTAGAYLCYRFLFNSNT
How it was run: (§1)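 Enzyme (0.5 μg/mL stock) in 50 mM citrate pH 6.0, 0.1 M NaCl, 1 mM DTT, 1 mM EDTA; sample added in CH3OH, preincubated 10 min at 37 °C. pNPP (4.0 mM stock) started reaction, 30 min at 37 °C, stopped with 10 M NaOH; p-nitrophenol read at 405 nm. Inhibition (%) = [1 − (sample − blank)/(control − blank)] × 100; oleanolic acid positive control.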

[2] = system: A549; assay: Cytotoxicity against human A549 cells assessed as decrease in cell viability after 72 hrs by WST1 assay; assay type: functional, cell-based
How it was run: (§2)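 Seeded 1×10^4 cells per well, cultured overnight, then exposed to compound for 72 h; controls got 0.1% EtOH. Medium with WST-1 (0.5 mM WST-1, 0.02 mM 1-PMS) added, 60 min at 37 °C, absorbance 438 nm (reference 620 nm). Viability = treated absorbance/control absorbance × 100 (%).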

[3] = system: Huh-7; assay: Cytotoxicity against human HuH7 cells assessed as decrease in cell viability after 72 hrs by WST1 assay; assay type: functional, cell-based; how it was run: as §2
[4] = biological target: T2, Tyrosine-protein phosphatase non-receptor type 1 (Homo sapiens) (UniProt P18031); assay: Inhibition of PTP1B (unknown origin) at 15.2 to 16 uM using pNPP as substrate preincubated for 10 mins followed by substrate addition measured after 30 mins; how it was run: as §1
T2 sequence (whole entry): T1 sequence (P18031 whole entry)

Row | SMILES | IC50 [1] [µM] | Activity [2] | Activity [3] | inhibition [4]
1 | CCCCCCCC(C)CCC/C(O)=C1\C(=O)C(C)N(C)C1=O (stereo not drawn) [MELOPHLIN C] | 14.6 | – | – | –
2 | CC(=O)C[C@@H](C)[C@H]1CC[C@H]2C3=C(CC[C@]12C)[C@@]1(C)CC[C@H](O[C@@H]2OC[C@@H](O[C@@H]4O[C@H](CO)[C@H](O)[C@H](O)[C@H]4NC(C)=O)[C@H](O)[C@H]2O[C@@H]2O[C@H](CO[C@@H]4O[C@H](CO)[C@@H](O)[C@H](O)[C@H]4O[C@@H]4O[C@H](CO)[C@@H](O)[C@H](O)[C@H]4O)[C@@H](O)[C@H](O)[C@H]2NC(C)=O)C(C)(C)[C@@H]1CC3 | – | inactive | inactive | inactive
3 | CC(=O)N[C@H]1[C@H](O[C@@H]2CO[C@@H](O[C@H]3CC[C@]4(C)C5=C(CC[C@H]4C3(C)C)[C@@H]3CC[C@H]([C@H](C)CC(=O)CC(C)(C)O)[C@@]3(C)CC5)[C@H](O[C@@H]3O[C@H](CO[C@@H]4O[C@H](CO)[C@@H](O)[C@H](O)[C@H]4O[C@@H]4O[C@H](CO)[C@@H](O)[C@H](O)[C@H]4O)[C@@H](O)[C@H](O)[C@H]3NC(C)=O)[C@H]2O)O[C@H](CO)[C@H](O)[C@@H]1O | – | inactive | inactive | inactive
4 | CC(=O)N[C@H]1[C@H](O[C@@H]2CO[C@@H](O[C@H]3CC[C@@]4(C)[C@@H](CCC5=C6[C@@H](O)C[C@H]([C@H](C)CC(=O)C=C(C)C)[C@@]6(C)CC[C@@]54O)C3(C)C)[C@H](O[C@@H]3O[C@H](CO[C@@H]4O[C@H](CO)[C@@H](O)[C@H](O)[C@H]4O[C@@H]4O[C@H](CO)[C@@H](O)[C@H](O)[C@H]4O)[C@@H](O)[C@H](O)[C@H]3NC(C)=O)[C@H]2O)O[C@H](CO)[C@H](O)[C@@H]1O | – | inactive | inactive | inactive
5 | CC(=O)N[C@H]1[C@H](O[C@@H]2CO[C@@H](O[C@H]3CC[C@]4(C)C5=C(CC[C@H]4C3(C)C)[C@@H]3CC[C@H]([C@H](C)CC(=O)C=C(C)C)[C@@]3(C)CC5)[C@H](O[C@@H]3O[C@H](CO[C@@H]4O[C@H](CO)[C@@H](O)[C@H](O)[C@H]4O[C@@H]4O[C@H](CO)[C@@H](O)[C@H](O)[C@H]4O)[C@@H](O)[C@H](O)[C@H]3NC(C)=O)[C@H]2O)O[C@H](CO)[C@H](O)[C@@H]1O | – | inactive | inactive | inactive
